From ChEMBL document CHEMBL1124979, “4-Heterocyclyloxy-2H-1-benzopyran potassium channel activators” (1990)

Key:
Rattus norvegicus [1] = assay: Antihypertensive activity measured by maximum fall in the mean blood pressure after an oral administration of 1 mg/kg in spontaneously hypertensive rats; NS= Did not lower the blood pressure significantly; assay type: functional, organism-based; parameters: dose 1 mg/kg
Outline: (§1)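 Conscious, unrestrained male spontaneously hypertensive rats (Okamoto strain, 280-330 g, blood pressure >180 mmHg), N ≥ 3, given a single 1 mg/kg oral screening dose. Mean arterial pressure was recorded directly via an aortic catheter from 1 h before to 3.5 h after dosing. The value is the mean of the maximum individual falls over 3.5 h; a fall under 18 mmHg counted as not significant.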

Rattus norvegicus [2] = assay: Antihypertensive activity measured by maximum fall in the mean blood pressure after an oral administration of 1 mg/kg in spontaneously hypertensive rats; assay type: functional; outline: as §1
Rattus norvegicus [3] = species on record: Rattus norvegicus; assay: Dose required to reduce mean blood pressure by 30 mmHg in spontaneously hypertensive rats; assay type: functional
Outline: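 Conscious male Okamoto SHR (280-330 g, baseline pressure >180 mmHg) fitted with an aortic catheter for continuous direct recording of mean arterial pressure over 3.5 h. Compounds active at the 1 mg/kg oral screen were given orally at 2-4 additional doses. Mean maximal falls were regressed linearly against log dose to derive ED30, the dose in […] lowering pressure by 30 mmHg.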

[4] = Rattus norvegicus, Blood, read-out: ED30

Structure (SMILES)	BP (Rattus norvegicus [1])	BP (Rattus norvegicus [2]) [mmHg]	also measured
CC1(C)Oc2ccc(C#N)cc2C(n2ccc(N)nc2=O)[C@@H]1O (stereo partly specified)	Not significant		
CC1(C)Oc2ccc(C(=N)S)cc2[C@@H](Oc2ccnc(O)c2)[C@@H]1O	Not significant		
CC1(C)Oc2ccc(C#N)cc2[C@@H](Oc2ccnc(O)c2)[C@@H]1O		104	ED30 (Rattus norvegicus [3]; [4]): 0.006 mg/kg
CC1(C)Oc2ccc(C#N)cc2[C@@H](Oc2ccc(O)nc2)[C@@H]1O		23	
CC1(C)C=C(Oc2ccc(S)nn2)c2cc(C#N)ccc2O1	Not significant		
CC1(C)Oc2ccc(C(N)=S)cc2C(Oc2ccc(=O)[nH]n2)C1O (stereo unspecified)	Not significant		
CC1(C)Oc2ccc([N+](=O)[O-])cc2[C@@H](Oc2ccnc(O)c2)[C@@H]1O		117	ED30 (Rattus norvegicus [3]; [4]): 0.013 mg/kg
Cn1nc(OC2=CC(C)(C)Oc3ccc(C#N)cc32)ccc1=O	Not significant		
CC1(C)Oc2ccc([N+](=O)[O-])cc2C(Oc2ccc(=O)[nH]n2)C1O (stereo unspecified)		78	
CC1(C)C=C(n2ccc(O)cc2=O)c2cc(C#N)ccc2O1		19	
CC1(C)Oc2ccc(C#N)cc2C(N2CCCC2=O)C1O (stereo unspecified) [CROMAKALIM]		78	ED30 (Rattus norvegicus [3]; [4]): 0.11 mg/kg
CC1(C)Oc2ccc(C#N)cc2[C@H](Oc2ccc(=O)[nH]n2)[C@H]1O	Not significant		
CC1(C)Oc2ccc(Br)cc2C(Oc2ccc(=O)[nH]n2)C1O (stereo unspecified)	Not significant		
Cn1nc(O[C@H]2c3cc(C#N)ccc3OC(C)(C)[C@@H]2O)ccc1=O		19	
Cn1nc(O[C@@H]2c3cc(C#N)ccc3OC(C)(C)[C@H]2O)ccc1=O (stereo in doubt; 22a)			BP (Rattus norvegicus [2]; 1 mg/kg): 151 mmHg; ED30 (Rattus norvegicus [3]): 0.013 mg/kg
CC(C)n1nc(O[C@@H]2c3cc(C#N)ccc3OC(C)(C)[C@H]2O)ccc1=O		32	
CC1(C)Oc2ccc(C#N)cc2[C@@H](Oc2cccnc2O)[C@@H]1O	Not significant		

Structure (SMILES)	BP (Rattus norvegicus [1])	BP (Rattus norvegicus [2]) [mmHg]	also measured
CC1(C)C=C(Oc2ccc(=O)[nH]n2)c2cc(C#N)ccc2O1	Not significant		
CC1(C)C=C(Oc2ccnc(O)c2)c2cc(C#N)ccc2O1	Not significant		
CC1(C)Oc2ccc(C#N)cc2[C@@H](n2[nH]c(=O)ccc2=O)[C@@H]1O	Not significant		
CC1(C)Oc2ccc(C#N)cc2C(n2nc(N)ccc2=O)[C@@H]1O (stereo partly specified)		39	
COC(=O)c1ccc2c(c1)C(Oc1ccc(=O)[nH]n1)C(O)C(C)(C)O2 (stereo unspecified)		18	
CC1(C)Oc2ccc(C#N)cc2[C@@H](Oc2cccnc2N)[C@@H]1O	Not significant		
COC(=O)c1ccc2c(c1)[C@@H](Oc1ccnc(O)c1)[C@H](O)C(C)(C)O2	Not significant		
CC(=O)OC1C(Oc2ccc(=O)[nH]n2)c2cc(C#N)ccc2OC1(C)C (stereo unspecified)		97	
CC1(C)Oc2ccc(C#N)cc2[C@@H](Oc2ccc(S)nn2)[C@@H]1O	Not significant		
Cn1ccc(O[C@@H]2c3cc(C#N)ccc3OC(C)(C)[C@H]2O)cc1=O		83	
CCn1nc(O[C@@H]2c3cc(C#N)ccc3OC(C)(C)[C@H]2O)ccc1=O		127	ED30 (Rattus norvegicus [3]; [4]): 0.02 mg/kg
CC1(C)Oc2ccc(C#N)cc2[C@@H](Oc2cc(O)ncn2)[C@@H]1O	Not significant		
CC1(C)Oc2ccc(C#N)cc2C(n2ccc(N)cc2=O)[C@@H]1O (stereo partly specified)	Not significant		
CC1(C)Oc2ccc(C#N)cc2[C@@H](n2ccc(O)cc2=O)[C@@H]1O		28	
Cn1nc(O[C@@H]2c3cc(C#N)ccc3OC(C)(C)[C@H]2O)ccc1=O (stereo in doubt; 14a)			BP (Rattus norvegicus [2]; 1 mg/kg): 124 mmHg; ED30 (Rattus norvegicus [3]; [4]): 0.018 mg/kg
CC(=O)Oc1ccn(C2=CC(C)(C)Oc3ccc(C#N)cc32)c(=O)c1		28	
CC1(C)Oc2ccc(C#N)cc2C(Oc2ccc(=O)[nH]n2)C1O (stereo unspecified)		129	ED30 (Rattus norvegicus [3]; [4]): 0.014 mg/kg
